The nature of the assay: off-target binding across receptor panel, profiling panel, selectivity assay for mGlu3 NAM project, biochemical, Eurofins PanLabs, radioligand binding (AID 651830). The note with it: at 10 µM, stronger effect = higher value. The gist of the method: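 Also added: radioligand selective for each panel target / Read-out basis: % inhibition of radioligand binding / Signal: radioligand displacement measurement in binding assay / Controls: reference standards included in every assay run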

Activity calls are given as the source filed them.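 Rule for the calls: active = inhibition above 50% in the panel binding assay; inactive = inhibition of 50% or less.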

Broadly, the inhibition is the drop in the measured response relative to a control, in per cent. With `COc1ccc(C#Cc2ccc(C(=O)N3CCC[C@@H](O)C3)c(F)c2)cc1`, the inhibition was 74% (active). Also, the inhibition (measured here: 5-HT1A binding) was determined as 71%. Besides, the inhibition (measured here: 5-HT2B binding) is -12%. Further, for the setting “measured here: N-type calcium channel binding”, the inhibition amounted to 22%. Moreover, the inhibition (measured here: P2X binding) was determined as 31%. In addition, where the note is “measured here: adenosine A3 binding”, the inhibition was determined as 45%. Also, the inhibition (measured here: alpha1D adrenergic binding) was found to be 20%. Also, for the setting “measured here: dopamine D3 binding”, the inhibition was 24%. Besides, for the setting “measured here: hERG binding”, the inhibition came out at 28%. The inhibition (measured here: kainate receptor binding) amounted to 19%. For the same compound, the inhibition (measured here: norepinephrine transporter binding) was 25%. In addition, the inhibition (measured here: serotonin transporter binding) is -1%. Besides, the inhibition (measured here: sigma1 binding) was determined as 33%.

The values are drawn from PubChem BioAssay AID651830 (Vanderbilt Specialized Chemistry Center, 2012).
